Assay results: ChEMBL document CHEMBL1132718, “Design and synthesis of imidazoline derivatives active on glucose homeostasis in a rat model of type II diabetes. 2. Syntheses and biological activities of 1,4-dialkyl-, 1,4-dibenzyl, and 1-benzyl-4-alkyl-2-(4',5'-dihydro-1'H-imidazol-2'-yl)piperazines and isosteric analogues of imidazoline” (J Med Chem, 1999)

Columns and labels:
Rattus norvegicus [1] = assay: Incremental glycemia values over baseline integrated over 30 min after glucose administration (iv) at a concentration 0.5 g/kg; assay type: functional; parameters: unit: %
In short: (§1)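 STZ-diabetic rats: 3-month-old male Wistar (250 g) given streptozotocin 35 mg/kg iv. Single ip dose of 100 µmol/kg, then iv glucose 0.5 g/kg for IVGTT. Read-outs: ΔG (glycemia increment over baseline integrated over 30 min), G30 (glycemia at 30 min), K (disappearance rate 5–30 min). Expressed as percent variation versus untreated STZ rats, normalized to nondiabetic controls; 4–8 rats per compound, ±SEM.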

Rattus norvegicus [2] = assay: Rate of glucose disappearance between 5 and 30 min after glucose administration with an intraperitoneal administration of 100 (umol/kg) to STZ rats; assay type: functional, organism-based
In short: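 Three-month-old male Wistar rats (250 g) made diabetic with streptozotocin 35 mg/kg iv. Single ip dose of 100 µmol/kg, then IVGTT with glucose 0.5 g/kg iv. K is the rate of glucose disappearance between 5 and 30 min after the glucose load. Expressed as percent variation between treated and untreated diabetic rats, relative to nondiabetic controls. 4–8 rats per compound, ±SEM.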

Rattus norvegicus [3] = assay: Percent of variation of glycemia value 30 mins after glucose administration by intraperitoneal dose of 100 uM/Kg to STZ rats compared to untreated rats; assay type: functional; parameters: unit: %; in short: as §1
[4] = Partition coefficient (logP); assay type: physicochemical; conditions: octanol/water
Rattus norvegicus [5] = assay: Percent of variation of glycemia value 30 mins after glucose administration with a peroral administration of 100 umol/kg to STZ rats; assay type: functional; parameters: unit: %
In short: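 Oral (po) dosing at 100 µmol/kg in STZ rats (male Wistar, 3 months old, 250 g, streptozotocin 35 mg/kg iv), followed by IVGTT with glucose 0.5 g/kg iv. G30 (glycemia 30 min after the glucose load) is expressed as percent variation between treated and untreated STZ rats, relative to nondiabetic controls.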

logP [4]	Structure (SMILES)	Delta G (Rattus norvegicus [1])	K (Rattus norvegicus [2])	G30 (Rattus norvegicus [3])	G30 (Rattus norvegicus [5])
	C=CCN1CCN(CC=C)C(C2=NCCN2)C1 (configuration not stated)	19	35	30	
	c1ccc2c(c1)OCC(C1=NCCN1)O2 (configuration not stated) [IDAZOXAN]	8	79	48	
2.21	CN1CCN(Cc2ccc(Cl)cc2Cl)C(C2=NCCN2)C1 (configuration not stated)	105		112	64
	C1CNC(C2CN(C(C3CC3)C3CC3)CCN2C(C2CC2)C2CC2)=N1 (configuration not stated)	24	41	89	
	c1ccc(C(CC2=NCCN2)c2ccccn2)cc1 (configuration not stated) [MIDAGLIZOLE]	32		121	
	CC(C)CN1CCN(C)C(C2=NCCN2)C1 (configuration not stated)	40	42	21	
	CC(C)N1CCN(c2ccccc2)CC1C1=NCCN1 (configuration not stated)	0	60	15	
	CN1CCN(C(C2CC2)C2CC2)C(C2=NCCN2)C1 (configuration not stated)	101	47	55	
	CN1CCN(Cc2ccccc2Cl)C(C2=NCCO2)C1 (configuration not stated)	8	0	0	
2.18	CC(C)CN1CCN(CC(C)C)C(C2=NCCN2)C1 (configuration not stated)	141	79	89	66
	CC(C)CN1CCN(C)CC1C1=NCCN1 (configuration not stated)	113	55	48	
	CN1CCN(Cc2ccc(Cl)cc2Cl)C(c2ncc[nH]2)C1 (configuration not stated)	0	37	14	
	CN1CCN(c2ccccc2)C(C2=NCCN2)C1 (configuration not stated)	6	39	28	
	CN1CCN(Cc2ccc(Cl)cc2Cl)C(CC2=NCCN2)C1 (configuration not stated)	19	91	42	
	CC(C)N1CCN(C(C)C)C(CC2=NCCN2)C1 (configuration not stated)	27	79	0	
	c1ccc(CN2CCN(Cc3ccccc3)C(CC3=NCCN3)C2)cc1 (configuration not stated)		49	0	
	CN1CCN(Cc2ccc(Cl)cc2Cl)C(C2=NCCN2C)C1 (configuration not stated)	24	64	75	
	C1CCC(N2CCN(C3CCCC3)C(C3=NCCN3)C2)C1 (configuration not stated)	58	23	103	
	CN1CCN(Cc2ccc(Cl)cc2Cl)C(C2=NCCCN2)C1 (configuration not stated)	47	38	30	
	CN1CCN(c2ccccc2Cl)CC1C1=NCCN1 (configuration not stated)	10	60	17	
	C/N=C(/N)C1CN(C(C)C)CCN1C(C)C (configuration not stated)	43	62	77	
1.15	CC(C)N1CCN(C(C)C)C(C2=NCCN2)C1 (configuration not stated)	138	47	89	73
	N=C(N)C1CN(Cc2ccccc2)CCN1Cc1ccccc1 (configuration not stated)	55	65	65	
3.22	CCC(C)CN1CCN(CC(C)CC)C(C2=NCCN2)C1 (configuration not stated)	104	82	83	4.3
	C/N=C(/N)C1CN(Cc2ccccc2)CCN1Cc1ccccc1 (configuration not stated)	50	60	62	
	CC(C)N1CCN(c2ccccc2)C(C2=NCCN2)C1 (configuration not stated)	11	102	91	
	C=C(C)CN1CCN(CC(C)C)C(C2=NCCN2)C1 (configuration not stated)	53	76	41	
	CC(C)(C)CN1CCN(CC(C)(C)C)C(C2=NCCN2)C1 (configuration not stated)	54	67	81	
	COc1ccccc1CN1CCN(C)CC1CC1=NCCN1 (configuration not stated)	31	53	36	

Structure (SMILES)	logP [4]	Delta G (Rattus norvegicus [1])	K (Rattus norvegicus [2])	G30 (Rattus norvegicus [3])	G30 (Rattus norvegicus [5])
C=CCN1CCN(CC(C)C)C(C2=NCCN2)C1 (configuration not stated)	1.3	115	61	55	23
C=C(C)CN1CCN(CC(=C)C)C(C2=NCCN2)C1 (configuration not stated)	1.45	116	117	96	0
